Data on six compounds can be found in paper PMC4755300 (European journal of medicinal chemistry, 2015).

Data set [1] relates to ARPE19 cells. Kind of data set: Confocal imaging of ARPE19 cells labeled with compound 9. In kind it is cell-based, human. Particulars: PB190 100 µM pretreatment 40 min. The procedure, abridged:
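ARPE19 cells were grown in DMEM with 10% FBS and 1% penicillin-streptomycin under 5% CO2. Treatment and imaging were done in HBSS. Control wells were pretreated with PB190 100 µM for 40 min. Cells then received test compound 0.5 µM for 40 min and were rinsed twice in HBSS. Laser confocal imaging used a 60X oil objective, excitation 408 nm and emission detection 525 nm.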

Another data set has as its system MCF7wt cells. The data set is described as follows: Flow cytometry of fluorescent tracers 5 or 6 in MCF7wt cells. In kind it is cell-based, human. Particulars: masking compound at 10 µM. An outline of the steps:
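Parental MCF7 cells were grown in high-glucose DMEM with 10% FBS and 1% penicillin-streptomycin at 37 °C. […] Cells were washed twice in PBS, detached 10 min at 37 °C, pelleted and resuspended in PBS. Flow cytometry used a 530 nm band pass filter, 50,000 events per analysis.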
For orientation: Flow cytometry measures light scatter and fluorescence of single cells or particles in a stream.

Data set [2] addresses human σ1 receptors in MCF7σ1 cells (Homo sapiens, UniProt Q99720). Kind of data set: Flow cytometry displacement of fluorescent tracers 5 or 6 in MCF7σ1 cells. In kind it is binding. Particulars: for effect on fluorescent signal by tracers 5 and 6 (100 nM): MCF7σ1 cells, masking compound at 10 µM; for concentration at which the cellular fluorescence signal reaches a plateau: MCF7 cell lines, 45 and 75 min incubation, flow cytometry.

Another data set concerns the target σ1 receptor (Cavia porcellus, UniProt Q60492). Kind of data set: σ1 receptor radioligand competition binding. Further details: species or system guinea pig. The note with it: for σ1 versus σ2 receptor selectivity: ratio of σ2 and σ1 Ki.
Data set [3] in a line: Fluorescence spectroscopy. Particulars: with respect to quinine sulfate. The data set is classed as physicochemical. The procedure, abridged:
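Excitation and emission spectra were recorded on the free base in EtOH (per table footnote) or in CHCl3. Fluorescence quantum yield was calculated relative to quinine sulfate.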

A further data set deals with T1, σ2 receptor (Rattus norvegicus, UniProt Q5U3Y7).
T1 sequence (Q5U3Y7 1-176): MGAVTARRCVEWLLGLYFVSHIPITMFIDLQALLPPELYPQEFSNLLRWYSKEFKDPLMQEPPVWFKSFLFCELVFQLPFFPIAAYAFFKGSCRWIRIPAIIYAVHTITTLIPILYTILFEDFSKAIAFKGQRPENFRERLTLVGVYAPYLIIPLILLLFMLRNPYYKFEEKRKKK
The data set is described as follows: σ2 receptor radioligand competition binding, [3H]-DTG with 1 µM. (In general: Loss of bound radioactivity is the signal in a displacement assay; it reports binding, not function.)

In data set [4] the test system is ARPE19 cells. The data set is described as follows: MTT cell viability assay, paraquat toxicity in ARPE19 cells. The data set is classed as cell-based, human. Particulars: 1 mM paraquat, 24 h. In general terms: Tetrazolium dyes change colour on reduction, which living cells bring about.

σ1 receptor, sequence (Q60492 whole entry): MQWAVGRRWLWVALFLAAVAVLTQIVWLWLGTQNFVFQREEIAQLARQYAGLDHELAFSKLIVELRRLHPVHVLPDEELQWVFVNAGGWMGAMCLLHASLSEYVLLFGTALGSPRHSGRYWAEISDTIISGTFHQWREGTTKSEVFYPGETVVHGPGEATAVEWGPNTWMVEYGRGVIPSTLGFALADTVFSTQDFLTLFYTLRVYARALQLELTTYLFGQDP
human σ1 receptors in MCF7σ1 cells, sequence (Q99720 whole entry): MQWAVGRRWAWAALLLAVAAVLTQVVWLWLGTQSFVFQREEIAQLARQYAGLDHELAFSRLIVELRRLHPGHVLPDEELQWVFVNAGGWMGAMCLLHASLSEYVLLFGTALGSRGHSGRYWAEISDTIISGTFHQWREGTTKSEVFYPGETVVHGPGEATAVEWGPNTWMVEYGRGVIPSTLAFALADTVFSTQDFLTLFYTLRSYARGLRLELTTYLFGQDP

Take `COc1ccc2c(c1)CCCC2CCCCN1CCC(C)CC1` (stereo not drawn) [PB190, 4-methyl-1-[4-(6-methoxy-1,2,3,4-tetrahydronaphthalen-1-yl)butyl]piperidine]: in the data set with ARPE19 cells [1], the “effect on labeling by compound 9 when cells prelabeled” value was “Lower intensity of labeling”.
For the compound `COc1cc2c(cc1OC)CN(CCCN1CCc3c(OC)cccc3C1=O)CC2` [Compound 10, 2-(3-(6,7-dimethoxy-3,4-dihydroisoquinolin-2(1H)-yl)propyl)-5-methoxy-3,4-dihydroisoquinolin-1(2H)-one, reference compound], the “effect on fluorescent signal by tracers 5 or 6 (100 nM)” value with MCF7wt cells was “no change”. For the same compound, the “effect on fluorescent signal by tracers 5 and 6 (100 nM)” value in data set [2] is listed as “only slightly decreased”.
The matching figures for `CC(C)=CCN1CC[C@]2(C)c3cc(O)ccc3C[C@H]1[C@H]2C` [(+)-Pentazocine, reference compound]: “no change” and “strongly decreased”.
Regarding `CC1CCN(CCCCC2CCCc3cc(OCCCCCCN4C(=O)c5ccc(N(C)C)cc5C4=O)ccc32)CC1` (stereo not drawn) [Compound 5, 5-(Dimethylamino)-2-(6-((5-(4-(4-methylpiperidin-1-yl)butyl)-5,6,7,8-tetrahydronaphthalen-2-yl)oxy)hexyl)isoindoline-1,3-dione], the “σ1 versus σ2 receptor selectivity” value on σ1 receptor is 10 fold. In addition, in data set [3], the “QY CHCl3 (fluorescence quantum yield)” value is recorded as 0.5 and the “QY EtOH (fluorescence quantum yield)” value is reported as 0.02. Further, the “concentration at which the cellular fluorescence signal reaches a plateau” value in data set [2] came to 100 nM.
In the case of `CC1CCN(CCCCc2cccc3cc(OCCCCCCN4C(=O)c5ccc(N(C)C)cc5C4=O)ccc23)CC1` [Compound 6, 5-(Dimethylamino)-2-{6-[(5-(4-(4-methylpiperidin-1-yl)butyl)naphthalen-2-yl)oxy]hexyl}isoindole-1,3-dione], the “decrease of σ2 affinity in comparison to the lead compound” value at σ2 receptor (6 vs PB212) worked out at 2.5 fold. In addition, the “σ1 versus σ2 receptor selectivity” value at σ1 receptor amounted to 10 fold. For the same compound, in data set [3], the “QY CHCl3 (fluorescence quantum yield)” value is recorded as 0.4 and the “QY EtOH (fluorescence quantum yield)” value was found to be 0.02. Besides, the “concentration at which the cellular fluorescence signal reaches a plateau” value in data set [2] is recorded as 100 nM.
Turning to `CN(C)c1ccc2c(c1)C(=O)N(CCCCCCOc1cccc3c1CCCC3CCC(=O)N1CCN(C3CCCCC3)CC1)C2=O` (stereo not drawn) [Compound 9, 2-(6-((5-(3-(4-Cyclohexylpiperazin-1-yl)-3-oxopropyl)-5,6,7,8-tetrahydronaphthalen-1-yl)oxy)hexyl)-5-(dimethylamino) isoindole-1,3-dione], at σ2 receptor, the Ki (as a rule, the equilibrium dissociation constant of an inhibitor or competing ligand from its target) came to 38.4 ± 10.9 nM. Further, the “σ2 receptor affinity higher than that of the lead compound” value at σ2 receptor (9 vs 1) is listed as 5 fold. In addition, the “cytoprotection against paraquat-mediated toxicity (MTT viability)” value in the data set on ARPE19 cells [4] was “protects against such toxicity”. In addition, on σ1 receptor, the inhibition constant (Ki) stood at 13.1 ± 5.02 nM and the “σ1 versus σ2 receptor selectivity” value is reported as 3 fold. Besides, in data set [3], the “QY CHCl3 (fluorescence quantum yield)” value worked out at 0.4 and the “QY EtOH (fluorescence quantum yield)” value is 0.02.
